Source: PubChem BioAssay
Rows were chosen to be rich in hits. Some 1.7% of all compounds tested hit in one or more screens of this group.
DSG3 Ab inh: inhibitors of pemphigus antibody binding to human desmoglein-3; AID 588358; P32926; actives 0.48% (n = 310,000); DSG3-coupled beads, scFv-anti-DSG3-GFP binding, flow cytometry; stronger effect = lower value; binding (percent of control), % at 10 µM;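 active = binding more than 3 SD below its plate's average and above zero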;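 note: hits lower antibody fragment binding to DSG3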
Target sequence (P32926 whole entry, looked up, the tested form may be a part): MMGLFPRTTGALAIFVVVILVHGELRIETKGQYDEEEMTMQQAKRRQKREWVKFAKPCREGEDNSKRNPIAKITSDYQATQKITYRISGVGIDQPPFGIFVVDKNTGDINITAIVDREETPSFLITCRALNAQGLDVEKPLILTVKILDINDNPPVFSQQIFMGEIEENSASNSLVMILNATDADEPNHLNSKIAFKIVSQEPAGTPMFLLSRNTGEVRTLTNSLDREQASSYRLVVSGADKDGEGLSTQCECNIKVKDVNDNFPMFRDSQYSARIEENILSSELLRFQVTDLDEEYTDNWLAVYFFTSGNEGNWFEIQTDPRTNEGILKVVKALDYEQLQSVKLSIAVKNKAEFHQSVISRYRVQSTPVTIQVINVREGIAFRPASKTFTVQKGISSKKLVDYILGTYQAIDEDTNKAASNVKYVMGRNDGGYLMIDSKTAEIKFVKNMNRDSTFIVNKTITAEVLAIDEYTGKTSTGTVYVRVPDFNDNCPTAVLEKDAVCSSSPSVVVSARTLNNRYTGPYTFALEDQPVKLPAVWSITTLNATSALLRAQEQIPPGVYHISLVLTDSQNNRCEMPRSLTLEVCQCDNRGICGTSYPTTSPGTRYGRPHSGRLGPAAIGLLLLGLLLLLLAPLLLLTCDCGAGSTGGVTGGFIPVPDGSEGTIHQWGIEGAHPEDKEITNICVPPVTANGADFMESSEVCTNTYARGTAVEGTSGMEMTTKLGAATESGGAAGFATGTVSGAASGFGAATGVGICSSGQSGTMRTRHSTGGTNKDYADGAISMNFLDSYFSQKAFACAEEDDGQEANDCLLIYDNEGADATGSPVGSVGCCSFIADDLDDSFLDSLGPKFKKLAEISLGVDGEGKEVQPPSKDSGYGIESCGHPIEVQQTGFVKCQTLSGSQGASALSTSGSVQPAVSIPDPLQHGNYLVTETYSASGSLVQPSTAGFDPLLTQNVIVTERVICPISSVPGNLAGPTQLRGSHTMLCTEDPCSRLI
Arrestin-AP2 inh: blocks beta-arrestin peptide binding to AP2 adaptin; FITC-arrestin peptide / GST-AP2 beads, flow cytometry; AP2 beta2 appendage carries R879A mutation; inhibition, % at 10 µM; actives 0.31% (n = 340,000); AID 504490;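 active = inhibition above a set limit, near 3 SD of compounds lacking own fluorescence, cut at about 54% in these data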;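 note: plate controls were DMSO wells for no effect and 5 µM unlabelled arrestin peptide for full effect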
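System: GST-AP2 R879A bound to glutathione beads, E. coli-expressed. Also added: 50 nM FITC-arrestin peptide. Schedule: compound with beads 12 min RT, then probe 1 h RT. Signal: bead flow cytometry, FITC channel. Read-out basis: percent response.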
Efflux pump inh: antifungal efflux pump inhibition, Nile Red retention; actives 0.44% (n = 330,000); inhibition, % at 10 µM; S. cerevisiae Candida pump triplex;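 active = plate passing quality check with inhibition over a set limit, or well fluorescence over plate mean plus 4 SD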;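 note: Nile Red retained in pooled yeast measured as flow cytometry median fluorescence; 0% = buffer negative control and 100% = Enniatin B positive control; higher means more Nile Red kept so more efflux inhibition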
Neddylation inh: cullin neddylation inhibition. inhibition, % at 25 µM. AID 651699. TR-FRET cullin neddylation, biochemical. actives 0.58% (n = 360,000). P61081+Q13564; in the data active = inhibition above about 36%
Neddyl conf: confirmation of human cullin neddylation inhibitors | shares compounds with Neddylation inh | TR-FRET cullin neddylation biochemical assay | calls only at 25 µM | actives 13% (n = 1,800); in the data active = inhibition above about 40%;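 note: neddylation substrate is the cullin 1 ring ligase complex with SKP2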
* = called active by the depositor; i = inactive; nt = not tested or not shown; + = active, no number.

SMILES	DSG3 Ab inh	Arrestin-AP2 inh	Efflux pump inh	Neddylation inh	Neddyl conf
CCC(C)n1c(O)c(/C=N/Nc2ccccc2)c(=O)[nH]c1=S (stereo not given)	101	-4	0	-7	nt
CCCCC(=O)N/N=C/c1c(O)n(-c2cccc3ccccc23)c(=O)[nH]c1=O	110	6	0	41*	i
Cc1ccc(CN2C(=O)NC(=O)C3(Cc4c(nc5ccccn5c4=O)N4CCCCCC43)C2=O)cc1 (stereo not given)	96	4	0	44*	i
CCC(=NCC1CCCO1)c1c(O)n(Cc2ccccc2)c(=O)[nH]c1=O (stereo not given)	91	9	0	-4	nt
COc1ccc(CCn2c(O)c(C=Nc3ccc(NC(C)=O)cc3)c(=O)[nH]c2=O)cc1OC	88	18	0	nt	nt
Cn1c2ccccc2c2c(C(=O)N3CCC4(CC3)OCCO4)cn(C3CCCC3)c(=O)c21	nt	22	0	30	nt
CCOC(=O)c1ccc(-[n+]2c(-c3ccccc3)cc(-c3ccccc3)cc2-c2ccccc2)cc1	102	-6	0	nt	nt
CCC(C)n1c(O)c(/C=N/NC(=O)c2ccncc2)c(=O)[nH]c1=S (stereo not given)	99	-13	0	43*	i
O=C(c1ccc2c3c(cccc13)CC2)C1CCCN(Cc2ncc[nH]2)C1 (stereo not given)	103	8	0	50*	i
O=C(N/N=C/c1c(O)n(CCc2ccccc2)c(=O)[nH]c1=O)c1ccccc1	107	4	0	44*	i
Nc1ccccc1C(=O)OCCOc1ccccc1	nt	14	0	nt	nt
Clc1cccc(N2Cc3cc(-c4ccccc4)ccc3-n3nncc3C2)c1	nt	nt	nt	-6	nt
NC(Cc1ccc(O)cc1)C(=O)NN=Cc1ccc(N(CCCl)CCCl)cc1 (stereo not given)	113	13	nt	41*	i
CC/C(=N\NC(=O)c1ccccc1)c1c(O)n(Cc2ccccc2)c(=O)[nH]c1=O	102	5	0	39*	i
O=C1NC(=O)C2(Cc3ccccc3N3CCCC32)C(=O)N1c1cccc(Cl)c1 (stereo not given)	93	-7	0	-5	nt
O=C1N(c2ccc(Cl)cc2)C(c2cccnc2)N2CCCN12 (stereo not given)	103	-5	0	-4	nt
CC1(C)COC(Nc2cccc(Cl)c2)=N1	103	10	0	-1	nt
COc1ccc2c(CN3CC=C(c4ccccc4)CC3)cc(=O)oc2c1	95	-3	0	41*	i
CCOc1ccc(N=Cc2c(O)n(CCc3ccc(OC)c(OC)c3)c(=O)[nH]c2=O)cc1	nt	-11	0	41*	i
C=CCOC(=O)c1ccccc1N	106	3	0	45*	i
COc1ccc2ccc(O)c(CN3CC=C(c4ccccc4)CC3)c2c1	101	-25	0	6	nt
Cc1cccc(CCNCc2cc3cccc(C)c3[nH]c2=O)c1	105	-5	0	8	nt
Cc1ccc(-c2cc(-c3ccc(C)cc3)[n+](-c3ccc(C(=O)[O-])cc3)c(-c3ccc(C)cc3)c2)cc1	105	-3	0	40*	+
COCCn1cc(C(=O)N2CCC3(CC2)OCCO3)c2c3ccccc3n(C)c2c1=O	102	4	0	39*	i
